This sample holds only a part of the variants without activity.
B1: tRNA (parent)
chain: GUUCCGUUGGCGUAAUGGUAACGCGUCUCCCUCCUAAGGAGAAGACUGCGGGUUCGAGUCCCGUACGGAACG

Variants of: B1
Assay: yeast fitness relative to wild type (ratio to wild type); higher = fitter; tRNA-Arg(CCU), competitive growth, 37 C, YPD
How it was run: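 Variants of the tRNA-Arg(CCU) gene, chemically synthesised with a 3% per-site mutation rate at 69 sites, were placed at the native genomic locus in Saccharomyces cerevisiae. The pooled strains were competed in YPD at 37°C for 24 hours in six parallel replicates. Gene amplicons from the start population and from each end population were read by 100-nucleotide paired-end sequencing. Darwinian fitness relative to wild type came from changes in genotype frequencies; genotypes needed ≥ 100 starting reads, and estimates < 0.5 were set to 0.5.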

Variant | yeast fitness
C5A G12A C33G | 0.646
C11U A14G C29U G39A | ≤ 0.5
U8C U59A A70G | 0.556
C33U A42G U59A | ≤ 0.5
C4U A20C C55G | ≤ 0.5
C11G A15G U26A U32A G38A A40C | 0.546
G23C G50A C61U | ≤ 0.5
G9C A36G | 0.691
U19C C24G A37U U47A A57G | ≤ 0.5
U7C C29G U47C U53G | ≤ 0.5
C4U A36U U47C | ≤ 0.5
C4A G6A G23A C49A U59C C62U A65U A70C | ≤ 0.5
G10C C29G G39A | ≤ 0.5
C5G G9C C33G A45G C55G G56C | ≤ 0.5
C5U A40G A43G C55U | ≤ 0.5
G12A C24U G67C | 0.603
C11A A65G C66U | 0.571
C11U C55G A70C | 0.541
C5G C46U | 0.88
G41C A70G | 0.829
U47A C61U | 0.948
C33A A43G A45C | ≤ 0.5
C27U U64C C66A | ≤ 0.5
A15G U35A A57G G58U C62G | ≤ 0.5

Variant | yeast fitness
G23A C29G C55A | 0.536
C5A A20G U26A A40G G58C G67U | ≤ 0.5
C30A A57G | 0.74
G10A C24A C62U | ≤ 0.5
U7G C11G C34U G41A C60A C61U G63C C66U | ≤ 0.5
A14G C31U C55A G67A A70G | ≤ 0.5
C22A U26A U54C C61A | 0.612
A20C C24A C29U G63C | ≤ 0.5
U2C A21G C33G A69C | 0.57
C5U C31U G41A | 0.831
C31G C49A | 0.734
G17C C22G U26A A43G C61U A65U | ≤ 0.5
C34A U47C A57G A65U | ≤ 0.5
U19A G39A G63C | ≤ 0.5
G17A A36C | 0.558
G6A C31A | 0.819
A14U C29A C49A | ≤ 0.5
C11G G12A C31G A69U | ≤ 0.5
U16A G18C A36G G48C | ≤ 0.5
C4G G10C C46G | 0.632
C11G G38A C66U | ≤ 0.5
C5G A20G A36C | 0.52
U32A A36G | 0.814
C4G A21G U28A A69U | ≤ 0.5

Variant | yeast fitness
C33A A45U C66A | ≤ 0.5
U16C A40U A70U | 0.683
A36U G39C A57U | ≤ 0.5
C4G A37G G51A A57G | 0.523
G12A C24U C34G | 0.696
C29A A36C G52C | 0.545
C4G C5G A43G | 0.556
U2C G23A C31G G58A | ≤ 0.5
U2A G23A C29G C55U | ≤ 0.5
U2A C4G G56A G58A A65C | ≤ 0.5
C4U C27G U53A | ≤ 0.5
C11A C27A C55U G63A G67C | ≤ 0.5
A14C G41A | 0.553
A20G C24A C27A | 0.52
A14U A43G A57C C60G C61A | ≤ 0.5
C5G G9A C31G | 0.767
C4A C24U C55A A65C | ≤ 0.5
G10A U13A C24A U54A | ≤ 0.5
C11G A21U A40U U54A | 0.681
C4A C29G A57G U59A A69U | ≤ 0.5
U7C U64A G68U | ≤ 0.5
C11U C24A C31U C33U A37U G48A G67A | ≤ 0.5
G12C A20U G25A U59A | ≤ 0.5
G6A A15G C29A | ≤ 0.5

Variant | yeast fitness
G6C U8C C66U | 0.73
C5U C22U A37U G67A | ≤ 0.5
U7A G18U C31U C49G | ≤ 0.5
A42G C49U C66A | ≤ 0.5
G9C C11G A57C A70C | ≤ 0.5
C61G U64C | 0.579
U7G G50A | 0.858
C5U U19G G23A C46A | ≤ 0.5
G12A G41C | 0.864
G10A U54C C61G | ≤ 0.5
G9A G17C G56C | 0.589
C11U G48A C49A U54A | ≤ 0.5
C27U G58C U59C A70G | ≤ 0.5
C5U G23A | 0.742
A20G C29A A70U | 0.557
A14U A20G G44C | ≤ 0.5
G10C G12C G39A C61U | ≤ 0.5
U3A U32C | 1
U3A U47C G51A U53C | ≤ 0.5
U7C A15G C61G C66U A69U | ≤ 0.5
A15C A40U G63A A65G G67A | ≤ 0.5
A45C C55U G68C | 0.626
C55U C61G | ≤ 0.5
U19C U26A C46U | 0.901

Variant | yeast fitness
C11A A21G C34U A37G G52C A57U A69U | ≤ 0.5
G17A G18A U26C A42C C55U | ≤ 0.5
U7A C11A C33U C55G G56A | 0.838
C33U G41C A45C | 0.621
G10A G17A U35G A36G A40C A57C C62A | ≤ 0.5
A36G C49G G63A A69C A70C | ≤ 0.5
C30U U54A G68U | ≤ 0.5
U16C C22U A37U C49A | 0.574
U8A C27A | 0.625
U13A C34U | 0.58
C30U U47A G67C G68A | ≤ 0.5
A14U C55A C62U C66U | 0.553
A40C C61A C66A | ≤ 0.5
U2A G6A C11G C49U G58C G68U | ≤ 0.5
A14G C31G A37U | 0.533
U3C G12A C49U | 0.569
A21U A57C G67A | 0.556
C4G U16G C30U C34A U53G U59C A70C | ≤ 0.5
G9U C29G A65U | ≤ 0.5
C49U C62U G67A | 0.573
A15U U28A A40C C46G | ≤ 0.5
G9C C24G C33G U35A G48C C66A | ≤ 0.5
A14C C22A G67C | ≤ 0.5
C24U U53C C60G | ≤ 0.5

Variant | yeast fitness
U19C C31U C33G G41A C55U C61A | ≤ 0.5
A15G G39A A69U | 0.774
G10C G12C C33U U35G | 0.614
C22U U35A G52A | ≤ 0.5
U3A A45U C46G G52A G68C | ≤ 0.5
U28A A36U G52A | 0.777
C24U U26G U35A C62A | ≤ 0.5
U3G U8A U26G G38C A40C U53C | 0.566
A14U A69C | 0.635
C49G G50A | 0.667
C4A C5G G50A U53A C60U G63C | 0.614
G6A C24G U35A G48C A69G | 0.574
U3G C31G | 0.874
C4U C31G G38A C61A G63A | ≤ 0.5
A14G G38A A43G | ≤ 0.5
C22G C34U C49U C55G C62U | ≤ 0.5
C11U G39C G58A A70U | ≤ 0.5
C11G C24A C66U | ≤ 0.5
G9A G25C U26G C46G A70U | ≤ 0.5
G10A C24A A43U G48A | ≤ 0.5
A40G A57C C62U | ≤ 0.5
C4G U28G C30A A42G A43C C61G | ≤ 0.5
G41A C49U | 0.921
U3C C11A | 0.65

Variant | yeast fitness
A14G G23A U35C A37C | 0.5
G25C A40G | 0.645
C33A A42G | 0.583
C4G G48C G51C A57U G68C | 0.55
C4A G25A A40C A65C | ≤ 0.5
C55A C60A | 0.624
U35G A43G C46U | 0.702
U7G G10C A43U C55U | ≤ 0.5
G17C C30U A40G | 0.686
A20U U26A A65C G67C | 0.563
A14U C34G A37C C62U | ≤ 0.5
C22A G51C | 0.719
G18C C24A U32C | 0.55
U47G C60G | 0.675
C4G A21G | 0.997
G25A U26C C29G A45G | ≤ 0.5
A42C C60G | 0.608
C11A G67C | 0.574
U7C C29G G58C G67C | ≤ 0.5
G9C U19A G58A A65G | ≤ 0.5
C5G C24G C30G C31U U35A A36U | 0.755
U8C A15U U16A U26A | ≤ 0.5
A37C A40G G52C U59C A65U C66U | ≤ 0.5
